Assay results as given in ChEMBL document CHEMBL1123430, “Potential tumor- or organ-imaging agents. 26. Polyiodinated 2-substituted triacylglycerols as hepatographic agents” (J Med Chem, 1986).

Assays:
Rattus norvegicus [1] = assay: Percentage […]/CH3OH extract of the radiolabeled compound in rat liver 30 minutes after iv administration; assay type: functional
Procedure, shortened: (§1)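 Liver and plasma were taken at 5 or 30 min. Plasma was extracted by a modified Folch procedure, and liver was homogenized and extracted. Extracts were run on TLC in hexane/ethyl acetate (5:2) for esters or THF/hexane (1:1) for acids, with unlabeled compound as reference. Plates were cut into 1-cm strips and counted. Values are percent ± SEM, n = 3-5.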

Rattus norvegicus [2] = assay: Distribution of radioactivity of radiolabeled compound in lung of female rats 30 minutes after intravenous administration; assay type: ADME, organism-based; conditions: in vivo, 0.5 h
Rattus norvegicus [3] = assay: Polyacrylamide Gel Electrophoresis (PAGE) analysis of rat plasma 30 minutes after intravenous administration of radiolabeled compound in low-density lipoprotein; assay type: functional, organism-based
Procedure, shortened: (§2)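 Gels were sectioned and counted in a γ counter. Radioactivity in each band (stacking gel, LDL, HDL, albumin, below albumin) is expressed as a percentage of the total radioactivity applied to the gel, ± SEM, n = 3-5.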

Rattus norvegicus [4] = assay: Percentage parent compound in rat plasma 5 minutes after iv administration of the radiolabeled compound by thin-layer chromatography; assay type: functional; procedure, shortened: as §1
Rattus norvegicus [5] = assay: Percentage […]/CH3OH extract of the radiolabeled compound in rat plasma 5 minutes after iv administration; assay type: functional; procedure, shortened: as §1
Rattus norvegicus [6] = assay: Polyacrylamide Gel Electrophoresis (PAGE) analysis of rat plasma 5 minutes after intravenous administration of radiolabeled compound in low-density lipoprotein; assay type: functional, organism-based
Procedure, shortened: (§3)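 ¹²⁵I-labeled compound, radioiodinated by exchange in a pivalic acid melt, solubilized in normal saline with Tween 20 and given iv to adult female Sprague–Dawley rats (200–250 g), 5–30 μCi/animal, 3–4 rats per time point. Plasma was run on polyacrylamide gels. Gels were sectioned and gamma counted. Radioactivity per band (stacking gel, LDL, HDL, albumin, below albumin) is given as % of total applied; mean ± SEM, n = 3-5.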

Rattus norvegicus [7] = assay: Percentage parent compound in rat liver 5 minutes after iv administration of the radiolabeled compound by thin-layer chromatography; assay type: functional; procedure, shortened: as §1
Rattus norvegicus [8] = assay: Polyacrylamide Gel Electrophoresis (PAGE) analysis of rat plasma 30 minutes after intravenous administration of radiolabeled compound in high density lipoprotein; assay type: functional, organism-based; procedure, shortened: as §2
Rattus norvegicus [9] = assay: Distribution of radioactivity of radiolabeled compound in lung of female rats 5 minutes after intravenous administration; assay type: ADME, organism-based; conditions: in vivo
Rattus norvegicus [10] = assay: Percentage […]/CH3OH extract of the radiolabeled compound in rat liver 5 minutes after iv administration; assay type: functional; procedure, shortened: as §1
Rattus norvegicus [11] = assay: Percentage […]/CH3OH extract of the radiolabeled compound in rat plasma 30 minutes after iv administration; assay type: functional; procedure, shortened: as §1
Rattus norvegicus [12] = assay: Polyacrylamide Gel Electrophoresis (PAGE) analysis of rat plasma 30 minutes after intravenous administration of radiolabeled compound concentration in stacking gel; assay type: functional, organism-based; procedure, shortened: as §2
Rattus norvegicus [13] = assay: Distribution of radioactivity of radiolabeled compound in kidney of female rats 5 minutes after intravenous administration; assay type: ADME, organism-based; conditions: in vivo
Rattus norvegicus [14] = assay: Percentage parent compound in rat liver 30 minutes after iv administration of the radiolabeled compound by thin-layer chromatography; assay type: functional; procedure, shortened: as §1
Rattus norvegicus [15] = assay: Distribution of radioactivity of radiolabeled compound in liver of female rats 5 minutes after intravenous administration; assay type: ADME, organism-based; conditions: in vivo
Rattus norvegicus [16] = assay: Distribution of radioactivity of radiolabeled compound in heart of female rats 5 minutes after intravenous administration; assay type: ADME, organism-based; conditions: in vivo
Rattus norvegicus [17] = assay: Distribution of radioactivity of radiolabeled compound in kidney of female rats 30 minutes after intravenous administration; assay type: ADME, organism-based; conditions: in vivo, 0.5 h
Rattus norvegicus [18] = assay: Polyacrylamide Gel Electrophoresis (PAGE) analysis of rat plasma 5 minutes after intravenous administration of radiolabeled compound in high density lipoprotein; assay type: functional, organism-based; procedure, shortened: as §3
Rattus norvegicus [19] = assay: Polyacrylamide Gel Electrophoresis (PAGE) analysis of rat plasma 30 min after intravenous administration of radiolabeled compound in albumin; assay type: functional, organism-based; procedure, shortened: as §2
Rattus norvegicus [20] = assay: Distribution of radioactivity of radiolabeled compound in heart of female rats 30 minutes after intravenous administration; assay type: ADME, organism-based; conditions: in vivo, 0.5 h
Rattus norvegicus [21] = assay: Distribution of radioactivity of radiolabeled compound in blood of female rats 5 minutes after intravenous administration; assay type: ADME, organism-based; conditions: in vivo
Rattus norvegicus [22] = assay: Polyacrylamide Gel Electrophoresis (PAGE) analysis of rat plasma 5 min after intravenous administration of radiolabeled compound in albumin; assay type: functional, organism-based; procedure, shortened: as §2
Rattus norvegicus [23] = assay: Distribution of radioactivity of radiolabeled compound in blood of female rats 30 minutes after intravenous administration; assay type: ADME, organism-based; conditions: in vivo, 0.5 h
Rattus norvegicus [24] = assay: Polyacrylamide Gel Electrophoresis (PAGE) analysis of rat plasma 30 minutes after intravenous administration of radiolabeled compound (below albumin); assay type: functional, organism-based; procedure, shortened: as §2
Rattus norvegicus [25] = assay: Polyacrylamide Gel Electrophoresis (PAGE) analysis of rat plasma 5 minutes after intravenous administration of radiolabeled compound (below albumin ); assay type: functional, organism-based; procedure, shortened: as §3
Rattus norvegicus [26] = assay: Polyacrylamide Gel Electrophoresis (PAGE) analysis of rat plasma 5 minutes after intravenous administration of radiolabeled compound in stacking gel; assay type: functional, organism-based; procedure, shortened: as §3
Rattus norvegicus [27] = assay: Percentage parent compound in rat plasma 30 minutes after iv administration of the radiolabeled compound by thin-layer chromatography; assay type: functional; procedure, shortened: as §1
Rattus norvegicus [28] = assay: Distribution of radioactivity of radiolabeled compound in liver of female rats 30 minutes after intravenous administration; assay type: ADME, organism-based; conditions: in vivo, 0.5 h
Rattus norvegicus [29] = assay: Polyacrylamide Gel Electrophoresis (PAGE) analysis of rat plasma 5 min after intravenous administration of radiolabeled compound concentration of albumin; assay type: functional, organism-based; procedure, shortened: as §2
Rattus norvegicus [30] = assay: Polyacrylamide Gel Electrophoresis (PAGE) analysis of rat plasma 30 min after intravenous administration of radiolabeled compound ( below albumin); assay type: functional, organism-based; procedure, shortened: as §2
Rattus norvegicus [31] = assay: Polyacrylamide Gel Electrophoresis (PAGE) analysis of rat plasma 30 minutes after intravenous administration of radiolabeled in stacking gel; assay type: functional, organism-based; procedure, shortened: as §2
Rattus norvegicus [32] = assay: Polyacrylamide Gel Electrophoresis (PAGE) analysis of rat plasma 5 minutes after intravenous administration of radiolabeled compound at in high density lipoprotein; assay type: functional, organism-based; procedure, shortened: as §3
Rattus norvegicus [33] = assay: Polyacrylamide Gel Electrophoresis (PAGE) analysis of rat plasma 30 min after intravenous administration of radiolabeled compound at in high density; assay type: functional, organism-based; procedure, shortened: as §2
Rattus norvegicus [34] = assay: Polyacrylamide Gel Electrophoresis (PAGE) analysis of rat plasma 30 min after intravenous administration of radiolabeled compound in low density lipoprotein; assay type: functional, organism-based; procedure, shortened: as §2
Rattus norvegicus [35] = assay: Polyacrylamide Gel Electrophoresis (PAGE) analysis of rat plasma 5 minutes after intravenous administration of radiolabeled compound (below albumin); assay type: functional, organism-based; procedure, shortened: as §3
Rattus norvegicus [36] = assay: Polyacrylamide Gel Electrophoresis (PAGE) analysis of rat plasma 5 min after intravenous administration of radiolabeled compound in low-density lipoprotein; assay type: functional, organism-based; procedure, shortened: as §3
Rattus norvegicus [37] = assay: Polyacrylamide Gel Electrophoresis (PAGE) analysis of rat plasma 30 minutes after intravenous administration of radiolabeled compound concentration of stacking gel; assay type: functional, organism-based; procedure, shortened: as §2
Rattus norvegicus [38] = assay: Polyacrylamide Gel Electrophoresis (PAGE) analysis of rat plasma 30 min after intravenous administration of radiolabeled compound in low-density lipoprotein; assay type: functional, organism-based; procedure, shortened: as §2
Rattus norvegicus [39] = assay: Polyacrylamide Gel Electrophoresis (PAGE) analysis of rat plasma 30 min after intravenous administration of radiolabeled compound at concentration of high density; assay type: functional, organism-based; procedure, shortened: as §2

| Compound | Activity (Rattus norvegicus [1]) [%] | Dose (Rattus norvegicus [2]) [%] | Activity (Rattus norvegicus [5]) [%] | Concentration (Rattus norvegicus [6]) [%] | Dose (Rattus norvegicus [9]) [%] | Activity (Rattus norvegicus [10]) [%] | Activity (Rattus norvegicus [11]) [%] | Dose (Rattus norvegicus [13]) [%] | Dose (Rattus norvegicus [15]) [%] | Dose (Rattus norvegicus [16]) [%] | Dose (Rattus norvegicus [17]) [%] | Concentration (Rattus norvegicus [18]) | Concentration (Rattus norvegicus [19]) | Dose (Rattus norvegicus [20]) [%] | Dose (Rattus norvegicus [21]) [%] | Concentration (Rattus norvegicus [22]) | Dose (Rattus norvegicus [23]) [%] | Concentration (Rattus norvegicus [25]) | Concentration (Rattus norvegicus [26]) [%] | Dose (Rattus norvegicus [28]) [%] | further results |
| --- | --- | --- | --- | --- | --- | --- | --- | --- | --- | --- | --- | --- | --- | --- | --- | --- | --- | --- | --- | --- | --- |
| CCCCCCCCCCCCCCCC(=O)OCC(COC(=O)CCCCCCCCCCCCCCC)OC(=O)Cc1c(I)cc(I)c(N)c1I | 83.1 | 1.34 | 89.4 | 34 | 1.41 | 91.2 | 81.5 | 0.93 | 2.96 | 0.63 | 0.87 | 50.5 | 1.9 | 0.68 | 6.23 | 3.3 | 6.5 | 3.2 | 9 | 4 | Concentration (Rattus norvegicus [3]): 41.2%; Activity (Rattus norvegicus [4]): 97.7%; Activity (Rattus norvegicus [7]): 91.7%; Concentration (Rattus norvegicus [8]): 53.4%; Concentration (Rattus norvegicus [12]): 3%; Activity (Rattus norvegicus [14]): 89%; Concentration (Rattus norvegicus [24]): 0.5; Activity (Rattus norvegicus [27]): 91.9% |
| Nc1c(I)cc(I)c(CCC(=O)O)c1I | – | 0.45 | – | 2.4 | 1.02 | – | – | 2.44 | 1.08 | 4 | 1.54 | – | 51.5 | 4.14 | 2.52 | – | 1.15 | 4.1 | 4.6 | 0.77 | Concentration (Rattus norvegicus [29]): 83.6; Concentration (Rattus norvegicus [30]): 10.8; Concentration (Rattus norvegicus [31]): 11; Concentration (Rattus norvegicus [32]): 5.3%; Concentration (Rattus norvegicus [33]): 13.3%; Concentration (Rattus norvegicus [34]): 6.9 |
| CCCCCCCCCCCCCCCC(=O)OCC(COC(=O)CCCCCCCCCCCCCCC)OC(=O)C(CC)Cc1c(I)cc(I)c(N)c1I (configuration not stated) | 79.7 | 0.97 | 85.7 | – | 1.15 | 84.4 | 92.2 | 0.65 | 2.16 | 0.6 | 0.65 | 52.6 | 5.4 | 1.92 | 6.04 | 4.4 | 3.73 | 3 | 4.6 | 4.6 | Concentration (Rattus norvegicus [35]): 3; Concentration (Rattus norvegicus [36]): 35.1; Concentration (Rattus norvegicus [37]): 7.1; Concentration (Rattus norvegicus [38]): 27.5; Concentration (Rattus norvegicus [39]): 54.1 |
